According to ChEMBL document CHEMBL1151705, “Novel azalides derived from 16-membered macrolides. Part II: Isolation of the linear 9-formylcarboxylic acid and its sequential macrocyclization with an amino alcohol or an azidoamine” (2008):
In brackets after ≈: the same amount, converted by molar mass.

Legend:
Format in all cases: functional
[1] = tested on: Streptococcus pneumoniae; assay: Antimicrobial activity against Streptococcus pneumoniae 8 expressing inducible ermB after 20 hrs by agar dilution method
Outline: (§1)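 Streptococci, H. influenzae and M. catarrhalis were precultured on blood agar plates. Suspensions of about 10⁶ CFU/ml were inoculated onto sensitivity disk agar supplemented with 5% horse blood and incubated at 37 °C for 20 h. MIC was read as the lowest drug concentration with no visible growth.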

[2] = tested on: Streptococcus pneumoniae; assay: Antimicrobial activity against Streptococcus pneumoniae 9 expressing mefA after 20 hrs by agar dilution method; conditions: Streptococcus pneumoniae, 20 h; read-out: MIC; outline: as §1
[3] = tested on: Streptococcus pneumoniae; assay: Antimicrobial activity against Streptococcus pneumoniae 10 expressing mefA after 20 hrs by agar dilution method; conditions: Streptococcus pneumoniae, 20 h; read-out: MIC; outline: as §1
[4] = tested on: Streptococcus pyogenes; assay: Antimicrobial activity against drug-susceptible Streptococcus pyogenes 1 after 20 hrs by agar dilution method; conditions: Streptococcus pyogenes, 20 h; read-out: MIC; outline: as §1
[5] = tested on: Streptococcus pyogenes; assay: Antimicrobial activity against Streptococcus pyogenes 2 constitutively expressing ermB after 20 hrs by agar dilution method; outline: as §1
[6] = tested on: Streptococcus pyogenes; assay: Antimicrobial activity against Streptococcus pyogenes 3 expressing mefA after 20 hrs by agar dilution method; conditions: Streptococcus pyogenes, 20 h; read-out: MIC; outline: as §1
[7] = tested on: Moraxella catarrhalis; assay: Antimicrobial activity against drug-susceptible Moraxella catarrhalis 1 after 20 hrs by agar dilution method; conditions: Moraxella catarrhalis, 20 h; read-out: MIC; outline: as §1
[8] = tested on: Moraxella catarrhalis; assay: Antimicrobial activity against drug-susceptible Moraxella catarrhalis 2 after 20 hrs by agar dilution method; conditions: Moraxella catarrhalis, 20 h; read-out: MIC; outline: as §1
[9] = tested on: Haemophilus influenzae; assay: Antimicrobial activity against drug-susceptible Haemophilus influenzae 1 after 20 hrs by agar dilution method; conditions: Haemophilus influenzae, 20 h; read-out: MIC; outline: as §1
[10] = tested on: Haemophilus influenzae; assay: Antimicrobial activity against drug-susceptible Haemophilus influenzae 2 after 20 hrs by agar dilution method; conditions: Haemophilus influenzae, 20 h; read-out: MIC; outline: as §1
[11] = tested on: Haemophilus influenzae; assay: Antimicrobial activity against drug-susceptible Haemophilus influenzae 3 after 20 hrs by agar dilution method; conditions: Haemophilus influenzae, 20 h; read-out: MIC; outline: as §1
[12] = tested on: Haemophilus influenzae; assay: Antimicrobial activity against drug-susceptible Haemophilus influenzae 4 after 20 hrs by agar dilution method; conditions: Haemophilus influenzae, 20 h; read-out: MIC; outline: as §1
[13] = tested on: Staphylococcus aureus; assay: Antimicrobial activity against drug-susceptible Staphylococcus aureus 209P JC-1 after 20 hrs by agar dilution method; conditions: Staphylococcus aureus, 209P, 20 h; read-out: MIC
Outline: (§2)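 Agar dilution MIC. S. aureus seed culture was grown in sensitivity test broth. Cell suspension (about 10⁶ CFU/ml) was inoculated onto sensitivity disk agar with 5% horse blood and incubated at 37 °C for 20 h. MIC was the lowest drug concentration that prevented visible growth.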

[14] = tested on: Staphylococcus aureus; assay: Antimicrobial activity against drug-susceptible Staphylococcus aureus 2 after 20 hrs by agar dilution method; conditions: Staphylococcus aureus, 20 h; read-out: MIC; outline: as §2
[15] = tested on: Staphylococcus aureus; assay: Antimicrobial activity against drug-susceptible Staphylococcus aureus 3 after 20 hrs by agar dilution method; conditions: Staphylococcus aureus, 20 h; read-out: MIC; outline: as §2
[16] = tested on: Staphylococcus aureus; assay: Antimicrobial activity against Staphylococcus aureus 4 constitutively expressing ermA after 20 hrs by agar dilution method; outline: as §2
[17] = tested on: Staphylococcus aureus; assay: Antimicrobial activity against Staphylococcus aureus 5 expressing inducible ermB after 20 hrs by agar dilution method; conditions: Staphylococcus aureus, 20 h; read-out: MIC; outline: as §2
[18] = tested on: Streptococcus pneumoniae; assay: Antimicrobial activity against drug-susceptible Streptococcus pneumoniae DP1 Type1 after 20 hrs by agar dilution method; outline: as §1
[19] = tested on: Streptococcus pneumoniae; assay: Antimicrobial activity against drug-susceptible Streptococcus pneumoniae 2 after 20 hrs by agar dilution method; conditions: Streptococcus pneumoniae, 20 h; read-out: MIC; outline: as §1
[20] = tested on: Streptococcus pneumoniae; assay: Antimicrobial activity against Streptococcus pneumoniae 5 constitutively expressing ermB/mefA after 20 hrs by agar dilution method; conditions: Streptococcus pneumoniae, 20 h; read-out: MIC; outline: as §1
[21] = tested on: Streptococcus pneumoniae; assay: Antimicrobial activity against Streptococcus pneumoniae 6 constitutively expressing ermB after 20 hrs by agar dilution method; conditions: Streptococcus pneumoniae, 20 h; read-out: MIC; outline: as §1
[22] = tested on: Streptococcus pneumoniae; assay: Antimicrobial activity against Streptococcus pneumoniae 7 expressing inducible ermB after 20 hrs by agar dilution method; outline: as §1
[23] = tested on: Staphylococcus aureus; assay: Antimicrobial activity against Staphylococcus aureus 6 expressing inducible ermB after 20 hrs by agar dilution method; outline: as §2
[24] = Streptococcus pneumoniae, 20 h, read-out: MIC

SMILES | MIC [2] | MIC [3] | MIC [4] | MIC [5] | MIC [6] | MIC [7] | MIC [8] | MIC [9] | MIC [10] | MIC [11] | MIC [12] | MIC [13] | MIC [14] | MIC [15] | MIC [16] | MIC [17] | MIC [19] | MIC [20] | MIC [21] | MIC [23] | further results
CCOC(=O)[C@H]1[C@H](C)O[C@@H](O[C@H]2[C@H](N(C)C)[C@@H](O)[C@H](O[C@H]3[C@@H](CC=O)C[C@@H](C)[C@@H](O)CN(CCCCc4ccccc4)CCCNC(=O)C[C@@H](OC(=O)CC)[C@@H]3OC)O[C@@H]2C)C[C@@]1(C)OC(C)=O | 0.25 µg/mL (≈ 0.259 µM) | 0.25 µg/mL (≈ 0.259 µM) | 0.13 µg/mL (≈ 0.135 µM) | > 128 µg/mL | 0.5 µg/mL (≈ 0.519 µM) | 0.13 µg/mL (≈ 0.135 µM) | 0.25 µg/mL (≈ 0.259 µM) | 8 µg/mL (≈ 8.3 µM) | 0.5 µg/mL (≈ 0.519 µM) | 2 µg/mL (≈ 2.07 µM) | 4 µg/mL (≈ 4.15 µM) | 0.25 µg/mL (≈ 0.259 µM) | 1 µg/mL (≈ 1.04 µM) | 0.25 µg/mL (≈ 0.259 µM) | > 128 µg/mL | 0.25 µg/mL (≈ 0.259 µM) | 0.25 µg/mL (≈ 0.259 µM) | > 128 µg/mL | > 128 µg/mL | 0.5 µg/mL (≈ 0.519 µM) | MIC [1, 24]: 16 µg/mL (≈ 16.6 µM); MIC [18, 24]: 0.13 µg/mL (≈ 0.135 µM); MIC [22, 24]: 16 µg/mL (≈ 16.6 µM)
CCOC(=O)[C@H]1[C@H](C)O[C@@H](O[C@H]2[C@H](N(C)C)[C@@H](O)[C@H](O[C@H]3[C@@H](CC=O)C[C@@H](C)[C@@H](OC(C)=O)CN(C)CCN(CCCCc4ccccc4)C(=O)C[C@@H](OC(=O)CC)[C@@H]3OC)O[C@@H]2C)C[C@@]1(C)OC(C)=O | 0.5 µg/mL (≈ 0.497 µM) | 0.5 µg/mL (≈ 0.497 µM) | 0.5 µg/mL (≈ 0.497 µM) | > 128 µg/mL | 2 µg/mL (≈ 1.99 µM) | 1 µg/mL (≈ 0.994 µM) | 2 µg/mL (≈ 1.99 µM) | > 128 µg/mL | 8 µg/mL (≈ 7.95 µM) | > 128 µg/mL | 16 µg/mL (≈ 15.9 µM) | 1 µg/mL (≈ 0.994 µM) | 2 µg/mL (≈ 1.99 µM) | 1 µg/mL (≈ 0.994 µM) | > 128 µg/mL | 0.5 µg/mL (≈ 0.497 µM) | 0.5 µg/mL (≈ 0.497 µM) | > 128 µg/mL | > 128 µg/mL | 1 µg/mL (≈ 0.994 µM) | MIC [1, 24]: 16 µg/mL (≈ 15.9 µM); MIC [18, 24]: 0.13 µg/mL (≈ 0.129 µM); MIC [22, 24]: 16 µg/mL (≈ 15.9 µM)
CCOC(=O)[C@H]1[C@H](C)O[C@@H](O[C@H]2[C@H](N(C)C)[C@@H](O)[C@H](O[C@H]3[C@@H](CC=O)C[C@@H](C)[C@@H](O)CN(CCCCc4ccccc4)CCCCNC(=O)C[C@@H](OC(=O)CC)[C@@H]3OC)O[C@@H]2C)C[C@@]1(C)OC(C)=O | 0.13 µg/mL (≈ 0.133 µM) | 0.13 µg/mL (≈ 0.133 µM) | 0.06 µg/mL (≈ 0.0613 µM) | > 128 µg/mL | 0.25 µg/mL (≈ 0.256 µM) | 0.13 µg/mL (≈ 0.133 µM) | 0.25 µg/mL (≈ 0.256 µM) | 16 µg/mL (≈ 16.4 µM) | 1 µg/mL (≈ 1.02 µM) | 4 µg/mL (≈ 4.09 µM) | 8 µg/mL (≈ 8.18 µM) | 0.25 µg/mL (≈ 0.256 µM) | 1 µg/mL (≈ 1.02 µM) | 0.5 µg/mL (≈ 0.511 µM) | > 128 µg/mL | 0.25 µg/mL (≈ 0.256 µM) | 0.25 µg/mL (≈ 0.256 µM) | > 128 µg/mL | > 128 µg/mL | 1 µg/mL (≈ 1.02 µM) | MIC [1, 24]: 8 µg/mL (≈ 8.18 µM); MIC [18, 24]: 0.13 µg/mL (≈ 0.133 µM); MIC [22, 24]: 8 µg/mL (≈ 8.18 µM)
CCOC(=O)[C@H]1[C@H](C)O[C@@H](O[C@H]2[C@H](N(C)C)[C@@H](O)[C@H](O[C@H]3[C@@H](CC=O)C[C@@H](C)[C@@H](O)CN(CCCCc4ccccc4)CCC(C)NC(=O)C[C@@H](OC(=O)CC)[C@@H]3OC)O[C@@H]2C)C[C@@]1(C)OC(C)=O (stereo in doubt; form 1) | 0.25 µg/mL (≈ 0.256 µM) | 0.25 µg/mL (≈ 0.256 µM) | 0.06 µg/mL (≈ 0.0613 µM) | > 128 µg/mL | 0.25 µg/mL (≈ 0.256 µM) | 0.13 µg/mL (≈ 0.133 µM) | 0.13 µg/mL (≈ 0.133 µM) | 16 µg/mL (≈ 16.4 µM) | 1 µg/mL (≈ 1.02 µM) | 4 µg/mL (≈ 4.09 µM) | 4 µg/mL (≈ 4.09 µM) | 0.25 µg/mL (≈ 0.256 µM) | 1 µg/mL (≈ 1.02 µM) | 0.25 µg/mL (≈ 0.256 µM) | > 128 µg/mL | 0.25 µg/mL (≈ 0.256 µM) | 0.13 µg/mL (≈ 0.133 µM) | > 128 µg/mL | > 128 µg/mL | 0.5 µg/mL (≈ 0.511 µM) | MIC [1]: 128 µg/mL (≈ 131 µM); MIC [18]: 0.06 µg/mL (≈ 0.0613 µM); MIC [22]: 128 µg/mL (≈ 131 µM)
CCC(=O)O[C@@H]1CC(=O)O[C@H](C)C/C=C/C=C/[C@H](OC(C)=O)[C@H](C)C[C@H](CC=O)[C@H](O[C@@H]2O[C@H](C)[C@@H](O[C@H]3C[C@@](C)(OC(C)=O)[C@@H](OC(=O)CC)[C@H](C)O3)[C@H](N(C)C)[C@H]2O)[C@H]1OC [MIOCAMYCIN] | 0.5 µg/mL (≈ 0.557 µM) | 0.5 µg/mL (≈ 0.557 µM) | 0.25 µg/mL (≈ 0.278 µM) | > 128 µg/mL | 0.5 µg/mL (≈ 0.557 µM) | 1 µg/mL (≈ 1.11 µM) | 2 µg/mL (≈ 2.23 µM) | 64 µg/mL (≈ 71.3 µM) | 2 µg/mL (≈ 2.23 µM) | 32 µg/mL (≈ 35.6 µM) | 16 µg/mL (≈ 17.8 µM) | 0.5 µg/mL (≈ 0.557 µM) | 1 µg/mL (≈ 1.11 µM) | 0.5 µg/mL (≈ 0.557 µM) | > 128 µg/mL | 0.5 µg/mL (≈ 0.557 µM) | 0.5 µg/mL (≈ 0.557 µM) | > 128 µg/mL | > 128 µg/mL | 1 µg/mL (≈ 1.11 µM) | MIC [1, 24]: 128 µg/mL (≈ 143 µM); MIC [18, 24]: 0.25 µg/mL (≈ 0.278 µM); MIC [22, 24]: 64 µg/mL (≈ 71.3 µM)
